# ChEMBL document CHEMBL3739274, “Highly functionalized tetrahydropyridines are cytotoxic and selective inhibitors of human puromycin sensitive aminopeptidase” (Eur J Med Chem, 2015)
# How the values were obtained:
# [1] = Inhibition of Plasmodium falciparum aminopeptidase-N using Leu-pNA as substrate after 30 mins
# Procedure, shortened: (§1)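 Enzyme was preincubated with compound in triplicate for 30 min at 37 °C in 10 mM Tris pH 7.5, 100 mM NaCl. Leu-pNA was then added and the immediate absorbance rise followed at 405 nm. IC₅₀ was computed from the concentration series.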
# [2] = Inhibition of Escherichia coli aminopeptidase-N using Leu-pNA as substrate after 30 mins; procedure, shortened: as §1
# [3] = target: T1, Aminopeptidase N (Sus scrofa, UniProt P15145); experiment: Inhibition of porcine aminopeptidase-N using Leu-pNA as substrate after 30 mins
# T1 sequence (P15145 whole entry): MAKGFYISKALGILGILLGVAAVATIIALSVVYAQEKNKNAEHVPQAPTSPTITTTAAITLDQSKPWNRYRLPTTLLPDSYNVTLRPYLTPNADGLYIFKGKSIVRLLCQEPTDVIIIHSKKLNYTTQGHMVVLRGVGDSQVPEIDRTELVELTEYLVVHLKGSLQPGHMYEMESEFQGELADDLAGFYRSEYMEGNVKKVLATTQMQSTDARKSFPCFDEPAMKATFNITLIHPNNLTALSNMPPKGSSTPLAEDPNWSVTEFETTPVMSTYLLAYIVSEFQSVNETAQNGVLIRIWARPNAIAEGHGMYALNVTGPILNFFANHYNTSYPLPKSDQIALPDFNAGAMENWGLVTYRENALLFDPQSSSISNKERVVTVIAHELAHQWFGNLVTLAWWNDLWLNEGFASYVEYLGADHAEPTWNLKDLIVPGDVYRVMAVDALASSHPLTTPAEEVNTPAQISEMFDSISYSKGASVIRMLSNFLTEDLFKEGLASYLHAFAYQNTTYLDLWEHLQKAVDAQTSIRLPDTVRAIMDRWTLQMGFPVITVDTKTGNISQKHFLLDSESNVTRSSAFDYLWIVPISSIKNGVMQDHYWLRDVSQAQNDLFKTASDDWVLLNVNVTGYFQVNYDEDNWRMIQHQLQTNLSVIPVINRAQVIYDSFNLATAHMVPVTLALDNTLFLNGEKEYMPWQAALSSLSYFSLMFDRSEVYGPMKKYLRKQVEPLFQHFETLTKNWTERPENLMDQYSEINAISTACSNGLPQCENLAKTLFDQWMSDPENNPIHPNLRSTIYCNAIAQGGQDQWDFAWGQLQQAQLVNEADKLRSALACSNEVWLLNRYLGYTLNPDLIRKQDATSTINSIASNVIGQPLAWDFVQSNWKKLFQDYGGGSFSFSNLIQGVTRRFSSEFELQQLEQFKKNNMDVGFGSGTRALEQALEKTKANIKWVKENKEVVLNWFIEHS
# Procedure, shortened: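 Commercial porcine enzyme was preincubated with compound in triplicate for 30 min at 37 °C. Substrate was then added and the immediate absorbance rise at 405 nm recorded. IC₅₀ was computed from the concentration series.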
# [4] = tested on: A549; experiment: Cytotoxicity against human A549 cells after 48 hrs by MTT assay; assay type: functional; details: A549, 48 h
# Procedure, shortened: (§2)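 Cell lines were grown in modified Eagle's medium with 10% FBS. Cells were seeded at 10,000 per well and left 24 h to attach in humid 5% CO₂. Viability was measured by MTT, with formazan dissolved in DMSO and absorbance read at 562 nm. Results are % cytotoxicity/viability, triplicates.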
# [5] = tested on: HeLa; experiment: Cytotoxicity against human HeLa cells after 48 hrs by MTT assay; assay type: functional; procedure, shortened: as §2
# [6] = tested on: HepG2; experiment: Cytotoxicity against human HepG2 cells after 48 hrs by MTT assay; assay type: functional; details: HepG2, 48 h; procedure, shortened: as §2
# [7] = target: Puromycin-sensitive aminopeptidase (Homo sapiens, UniProt P55786); experiment: Inhibition of recombinant human puromycin sensitive aminopeptidase using Leu-pNA as substrate after 30 mins
# Chain of Puromycin-sensitive aminopeptidase (P55786 whole entry): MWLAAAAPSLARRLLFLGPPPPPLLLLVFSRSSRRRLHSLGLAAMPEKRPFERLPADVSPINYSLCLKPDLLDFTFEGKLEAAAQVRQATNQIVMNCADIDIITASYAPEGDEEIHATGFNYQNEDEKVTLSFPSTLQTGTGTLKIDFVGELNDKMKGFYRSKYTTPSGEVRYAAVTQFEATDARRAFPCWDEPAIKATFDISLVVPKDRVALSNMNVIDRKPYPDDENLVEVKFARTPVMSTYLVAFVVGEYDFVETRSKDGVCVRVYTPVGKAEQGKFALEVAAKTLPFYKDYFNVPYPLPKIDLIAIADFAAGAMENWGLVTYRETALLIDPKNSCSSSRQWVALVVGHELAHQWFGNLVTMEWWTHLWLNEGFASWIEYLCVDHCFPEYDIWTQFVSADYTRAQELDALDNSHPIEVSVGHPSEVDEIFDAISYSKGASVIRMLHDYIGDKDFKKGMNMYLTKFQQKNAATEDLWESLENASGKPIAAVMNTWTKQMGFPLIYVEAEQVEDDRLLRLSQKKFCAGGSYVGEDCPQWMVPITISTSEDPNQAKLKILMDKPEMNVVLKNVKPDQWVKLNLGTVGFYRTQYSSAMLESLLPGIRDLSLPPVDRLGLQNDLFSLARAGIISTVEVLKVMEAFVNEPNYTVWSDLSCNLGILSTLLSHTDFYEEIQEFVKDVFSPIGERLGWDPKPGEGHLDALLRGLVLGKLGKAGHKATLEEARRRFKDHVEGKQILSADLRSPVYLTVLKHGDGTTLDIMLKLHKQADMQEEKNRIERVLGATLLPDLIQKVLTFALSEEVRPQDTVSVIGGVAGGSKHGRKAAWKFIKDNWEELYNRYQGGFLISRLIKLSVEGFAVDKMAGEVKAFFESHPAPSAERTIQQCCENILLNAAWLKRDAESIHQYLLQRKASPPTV
smiles,measurement,setting,value
OC1=CC(c2ccccn2)N(c2ccccc2)C(c2ccccn2)C1 (stereo not given),IC50,[1],> 100 µM
same,IC50,[2],> 100 µM
same,IC50,[3],> 100 µM
CCOC(=O)C1=C(Nc2ccccc2)CC(c2ccc(Br)cc2)N(c2ccccc2)C1c1ccc([N+](=O)[O-])cc1 (stereo not given),GI50,[4],> 100 µM
same,GI50,[5],10.6 µM
same,GI50,[6],> 100 µM
COC(=O)C1=C(Nc2ccccc2)CC(c2ccc([N+](=O)[O-])cc2)N(c2ccccc2)C1c1ccc([N+](=O)[O-])cc1 (stereo not given),IC50,[1],> 100 µM
same,IC50,[2],> 100 µM
same,IC50,[3],> 100 µM
CCOC(=O)C1=C(Nc2ccccc2)CC(c2cc(OC)c(OC)c(OC)c2)N(c2ccccc2)C1c1cccnc1 (stereo not given),IC50,[1],> 100 µM
same,IC50,[2],> 100 µM
same,IC50,[3],> 100 µM
CCOC(=O)C1C(=O)CC(c2cccnc2)N(c2ccccc2)C1c1cccnc1 (stereo not given),GI50,[4],> 100 µM
same,GI50,[5],9.32 µM
same,GI50,[6],11.2 µM
same,IC50,[1],> 100 µM
same,IC50,[2],> 100 µM
same,IC50,[3],> 100 µM
CCOC(=O)C1C(=O)CC(c2ccccn2)N(c2ccccc2)C1c1ccccn1 (stereo not given),IC50,[1],> 100 µM
same,IC50,[2],> 100 µM
same,IC50,[3],> 100 µM
CCOC(=O)C1=C(Nc2ccc(C)cc2)CC(c2ccc(F)cc2)N(c2ccc(C)cc2)C1c1ccc(F)cc1 (stereo not given),GI50,[4],> 100 µM
same,GI50,[5],> 100 µM
same,GI50,[6],14.9 µM
CCOC(=O)C1=C(Nc2ccccc2)CC(c2ccc(Br)cc2)N(c2ccccc2)C1c1cccs1 (stereo not given),IC50,[1],> 100 µM
same,IC50,[2],> 100 µM
same,IC50,[3],> 100 µM
CCOC(=O)C1=C(Nc2ccccc2)CC(c2ccc(Cl)cc2)N(c2ccccc2)C1c1cccnc1 (stereo not given),GI50,[4],> 100 µM
same,GI50,[5],9.95 µM
same,GI50,[6],11.9 µM
same,IC50,[1],> 100 µM
same,IC50,[2],> 100 µM
same,IC50,[3],> 100 µM
CCOC(=O)C1=C(Nc2ccc(C)cc2)CC(c2ccccc2)N(c2ccc(C)cc2)C1c1ccccn1 (stereo not given),GI50,[4],> 100 µM
same,GI50,[5],90.7 µM
same,GI50,[6],> 100 µM
same,IC50,[1],> 100 µM
same,IC50,[2],> 100 µM
same,IC50,[3],> 100 µM
CCOC(=O)C1=C(Nc2ccccc2)CC(c2ccccn2)N(c2ccccc2)C1c1ccccn1 (stereo not given),IC50,[1],> 100 µM
same,IC50,[2],> 100 µM
same,IC50,[3],> 100 µM
CCOC(=O)C1=C(Nc2ccccc2)CC(c2ccc(C#N)cc2)N(c2ccccc2)C1c1cccnc1 (stereo not given),GI50,[4],> 100 µM
same,GI50,[5],> 100 µM
same,GI50,[6],13.7 µM
same,IC50,[1],> 100 µM
same,IC50,[2],> 100 µM
same,IC50,[3],> 100 µM
CCOC(=O)C1=C(Nc2ccccc2)CC(c2ccc(C#N)cc2)N(c2ccccc2)C1c1ccccn1 (stereo not given),IC50,[1],> 100 µM
same,IC50,[2],> 100 µM
same,IC50,[3],> 100 µM
OC1=CC(c2cccnc2)N(c2ccccc2)C(c2cccnc2)C1 (stereo not given),IC50,[1],> 100 µM
same,IC50,[2],> 100 µM
same,IC50,[3],> 100 µM
CCOC(=O)C1=C(Nc2ccccc2)CC(c2ccc(F)cc2)N(c2ccccc2)C1c1ccc([N+](=O)[O-])cc1 (stereo not given),GI50,[4],> 100 µM
same,GI50,[5],88.2 µM
same,GI50,[6],> 100 µM
CCOC(=O)C1=C(Nc2ccccc2)CC(c2cccnc2)N(c2ccccc2)C1c1cccnc1 (stereo not given),GI50,[4],> 100 µM
same,GI50,[5],87.9 µM
same,GI50,[6],81.5 µM
same,IC50,[1],> 100 µM
same,IC50,[2],> 100 µM
same,IC50,[3],> 100 µM
COc1cccc2c1C(=O)c1c(O)c3c(c(O)c1C2=O)C[C@@](O)(C(=O)CO)C[C@@H]3O[C@H]1C[C@H](N)[C@H](O)[C@H](C)O1 [DOXORUBICIN],GI50,[4],8.14 µM
same,GI50,[5],7.51 µM
same,GI50,[6],4.45 µM
COc1ccc(C[C@H](N)C(=O)N[C@H]2[C@@H](O)[C@H](n3cnc4c(N(C)C)ncnc43)O[C@@H]2CO)cc1 [PUROMYCIN],IC50,[7],2.45 µM
same,IC50,[1],> 100 µM
same,IC50,[2],> 100 µM
same,IC50,[3],> 100 µM
